Assay outcomes as filed in PubChem.
CAL PDZ FP-1: inhibitors of human CAL PDZ peptide binding; Q9HD26; purified CAL PDZ, TMR-peptide fluorescence polarization, 1 h; inhibition, % at 20 µM; hit rate 0.02% among 330,000;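 active = highest replicate inhibition of at least 40%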;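 also: plate controls were DMSO neutral control wells for no effect and unlabeled competitor peptide control wells for full effect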
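Assay system – tagged CAL PDZ protein CerCALP, purified · Timing – 1 h at RT · Compound – single point, 20 µM · Measured by – fluorescence polarization from S- and P-plane intensities, G-factor corrected · Evaluation – inhibition from polarization loss · Probe or stimulus – TMR reporter peptide T*-PRC34 · Buffer or medium – pH 7.4 phosphate-saline buffer, reducing agent, detergent, IgG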
CAL PDZ FP-2: inhibitors of human CAL PDZ peptide binding | Q9HD26 | purified CAL PDZ, TMR-peptide fluorescence polarization, 1 h | inhibition, % at 24.9 µM | hit rate 0.92% among 300,000 | AID 602252;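 active = mean inhibition of at least 30% with at least half of replicates also reaching 30%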;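 also: 0% = DMSO neutral control and 100% = excess unlabeled competitor peptide PRC23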
LANA DNA inh: blocks KSHV LANA C-terminal domain binding to DNA; AID 504423; inhibition, % at 9 µM; MBP-C-LANA/FAM-LBS DNA binding, fluorescence polarization; hit rate 0.078% among 340,000;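 active = highest replicate inhibition at or above 60% at 9 µM, even if other replicates fall short; inactive = all replicates below 60% inhibition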;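 also: 0% = neutral control wells and 100% = 4 µM acridine orange control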
CaV13 FRET inh: Primary screen for inhibitors of IQ motif and Ca2+-dependent inactivation inhibitor domain binding in CACNA1D, Förster resonance energy transfer in living cells, …; HEK cells, CFP/YFP FRET ICDI-IQ, plate reader, 10 min; percent FRET-ratio fall versus neutral wells; inhibition, % at 12.3 µM; hit rate 0.098% among 340,000;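 active = mean replicate inhibition of at least 30% and at least 1% of replicates passing that level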;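 also: 0% = median of the neutral control wells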
Keap1-Nrf2 PPI: disrupts human Keap1 binding to Nrf2 peptide | Q14145 | inhibition, % at 9.4 µM | Keap1 Kelch-Nrf2 peptide fluorescence polarization, 1536-well | hit rate 0.15% among 340,000; in the data active = inhibition above about 12%;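 also: human Keap1 Kelch domain with fluorescein labeled Nrf2 9mer peptide probe; 0% = neutral control wells and 100% = peptide positive control; higher means more block of Keap1 binding to Nrf2 peptide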
Target sequence (Q14145 whole entry, looked up, the tested form may be a part): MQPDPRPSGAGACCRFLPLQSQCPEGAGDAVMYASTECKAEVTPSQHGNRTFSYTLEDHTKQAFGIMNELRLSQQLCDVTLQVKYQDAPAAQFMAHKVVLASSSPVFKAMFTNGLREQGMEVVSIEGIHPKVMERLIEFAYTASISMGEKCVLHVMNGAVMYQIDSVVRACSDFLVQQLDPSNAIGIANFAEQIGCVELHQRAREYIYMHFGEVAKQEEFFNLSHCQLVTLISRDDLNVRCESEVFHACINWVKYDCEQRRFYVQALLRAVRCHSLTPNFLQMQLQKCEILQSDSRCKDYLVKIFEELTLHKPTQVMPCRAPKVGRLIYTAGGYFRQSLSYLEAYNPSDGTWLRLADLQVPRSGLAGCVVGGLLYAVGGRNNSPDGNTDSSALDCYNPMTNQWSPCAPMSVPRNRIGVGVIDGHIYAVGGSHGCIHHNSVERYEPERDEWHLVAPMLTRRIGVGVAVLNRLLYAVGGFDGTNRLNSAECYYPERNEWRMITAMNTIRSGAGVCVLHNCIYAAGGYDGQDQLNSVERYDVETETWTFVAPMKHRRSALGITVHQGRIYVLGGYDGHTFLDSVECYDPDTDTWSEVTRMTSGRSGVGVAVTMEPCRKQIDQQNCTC
LANA-H2B inh: blocks KSHV LANA binding to histone H2A/H2B. cell-free LANA-H2A/H2B peptide, fluorescence polarization. inhibition, % (concentration not given with the values). hit rate 0.6% among 320,000; in the data active = inhibition mostly above about 10%, no sharp cut-off; inactive = mostly below about 6.7%
Numbers without * were called inactive; nt = no result given; + = active, no number. An excerpt weighted towards active compounds, which were near 1.5% of everything screened.

SMILES | CAL PDZ FP-1 | CAL PDZ FP-2 | LANA DNA inh | CaV13 FRET inh | Keap1-Nrf2 PPI | LANA-H2B inh
CN(C)Cc1cc(C(C)(C)C)cc(N2CCOCC2)c1O | 0 | 89* | -2 | -5 | -3 | nt
O=C(CSc1ccc(-c2cccc([N+](=O)[O-])c2)nn1)N1CCCC1 | nt | 65* | -1 | 7 | -1 | -6
O=S1(=O)CC/C(=N\Nc2ccccc2)c2ccsc21 | -1 | 33* | -3 | 5 | -5 | 0
Cc1ccc(NC(=O)CNC(=O)C2CCCCC2)nc1 | -2 | -1 | 2 | -6 | 7 | 0
CCOC(=O)CSc1nnc(-c2ccc3ncccc3c2)n1C | 0 | + | 1 | 2 | -1 | -4
O=C(O)c1ccc(-c2ccccn2)s1 | -1 | -2 | -1 | 4 | -2 | 2
COc1ccccc1Cc1c(-c2cccc(Cl)c2)nc2c3ccccc3ccn12 | nt | nt | nt | -10 | nt | nt
CC(C)c1[nH]nc2c1C(c1ccc3c(c1)OCO3)NC2=O (centres undefined) | nt | nt | nt | -3 | nt | nt
O=C(O/N=C1\CCS(=O)(=O)c2sccc21)c1c(F)cccc1F | -3 | 2 | 1 | -17 | -3 | -2
Nc1nc2c(ncn2[C@@H]2O[C@H](C(=O)N[C@H](Cc3ccccc3)C(=O)NCc3ccc4c(c3)OCO4)[C@@H](O)[C@H]2O)c(=O)[nH]1 | nt | nt | nt | -10 | nt | nt
Cc1cc(C)c(S(=O)(=O)NCc2ccc3c(c2)OCO3)c(C)c1 | nt | 69* | 3 | -20 | 0 | -2
CCn1c(SCC(=O)Nc2cc(C)on2)nnc1-c1cccc(C)c1 | 0 | 48* | 1 | -4 | 5 | 0
COc1cccc(C2=CC(c3ccc(OC)c(OC)c3OC)n3nnnc3N2)c1 (centres undefined) | 0 | 1 | -1 | nt | 1 | 0
C[C@H](NC(=O)N1CCn2c1nc1ccccc12)C(=O)N1CCCCC1 | 0 | 42* | -1 | -1 | 4 | 3
CCCCC1O[C@@H](C)[C@@H]2CN3CCc4c([nH]c5ccccc45)[C@@H]3C[C@@H]2N1C (some centres undefined) | nt | nt | nt | -5 | nt | nt
Cc1ccc2cccc(NC(=O)c3ccc(Br)o3)c2n1 | -1 | 70* | 0 | -3 | -1 | -1
Cc1ccc(C2=NNC(=O)C(c3c[nH]c4ccccc34)C2)cc1 (centres undefined) | -1 | nt | 1 | 11 | 1 | -1
CC(=O)c1ccc(Nc2nc3ccccc3nc2NS(=O)(=O)c2cccs2)cc1 | -1 | 0 | 3 | -3 | -6 | 0
Cc1ccc(NCN2C(=O)c3ccccc3C2=O)c(C)n1 | nt | nt | nt | -4 | nt | nt
Cc1ccc(OCc2cc(C(=O)NC3CCc4ccccc43)no2)cn1 (centres undefined) | 0 | nt | 1 | -3 | -5 | 8
COC(=O)C1=CO[C@@H](C)[C@H]2CN3CCc4c([nH]c5ccccc45)[C@@H]3C[C@H]12 | 1 | -2 | 2 | -7 | -2 | -3
Cc1cccnc1Nc1nc(-c2ccccc2)cs1 | 0 | -3 | -2 | -2 | 0 | 23*
COc1ccccc1CNC(=O)C(C)n1cccc1C(=O)c1ccccc1 (centres undefined) | 0 | -1 | 0 | -7 | -1 | -1
COc1ccc(CC(=O)Nc2cccnc2)cc1 | -1 | -4 | 0 | -4 | -6 | -4
O=C(Nc1ccc(F)cc1)C(c1ccccc1)N1CCN(c2ccncc2)CC1 (centres undefined) | nt | nt | nt | -9 | nt | nt
SMILES | CAL PDZ FP-1 | CAL PDZ FP-2 | LANA DNA inh | CaV13 FRET inh | Keap1-Nrf2 PPI | LANA-H2B inh
CCc1cc(C(=O)N2CCN(S(=O)(=O)c3ccccc3F)CC2)sc1C | 0 | 8 | -1 | -2 | -4 | +
CSc1ccc(Cl)c(C(=O)N2CCOc3ccccc32)c1 | 0 | -1 | -3 | 52* | -3 | 5
Cc1c(C(=O)C(=O)NCCCn2ccnc2)c2ccccc2n1C | -1 | 36* | 2 | -6 | -4 | -1
COc1cc(OC)c(N(C)S(=O)(=O)c2cccc(C(=O)OCC(=O)N3CCOCC3)c2)cc1Cl | 7 | 32* | -2 | -6 | -2 | -4
O=C(Nc1ccccc1Oc1ccsc1C(=O)O)c1ccccc1 | -3 | 39* | 0 | -16 | 0 | -3
CS(=O)(=O)N(CC(=O)N1CCCC1)Cc1ccc(Cl)c(Cl)c1 | -3 | 26 | -2 | -1 | -2 | -1
COc1ccc(Cn2c(=O)n(Cc3ccco3)c(=N)c3c4c(sc32)COC(C)(C)C4)cc1 | -2 | 59* | 2 | -5 | -5 | -1
O=C(C1CC1)N1CCc2cc(S(=O)(=O)NCCCN3CCCCC3)ccc21 | -1 | 0 | 2 | -7 | 1 | -1
CCN1C(=O)S/C(=C/c2c(OCc3ccc(C(=O)O)cc3)ccc3ccccc23)C1=O | -3 | -10 | 3 | -7 | -4 | 119*
CCCCOC(=O)Nc1cc(Cl)ccc1C | -1 | 1 | 2 | nt | -3 | -9
Clc1c(Cl)c(Cl)c2n[nH]nc2c1Cl | -2 | 79* | -1 | -14 | -2 | 2
Cc1ccc(NC(=O)NNC(=O)CSC2CCc3ccccc32)c(C)c1 (centres undefined) | nt | nt | nt | -10 | nt | nt
CC(C)[C@@H](C)/C=C/[C@@H](C)[C@H]1CC[C@@H]2[C@]1(C)CCC1[C@]23C=C[C@]2(C[C@@H](O)CC[C@]12C)N(c1cnccn1)O3 (some centres undefined) | nt | nt | nt | -8 | nt | nt
Cc1ccc(S(=O)(=O)Nc2ccc3c4c(cccc24)CC3)c(C)c1 | -1 | -6 | -1 | 0 | -1 | -4
N=c1c(C(=O)NCC2CCCO2)cc2c(=O)n3ccccc3nc2n1Cc1ccc(Cl)cc1 (centres undefined) | -3 | -1 | 7 | 94* | 0 | -3
CN(CC(=O)Nc1ccc(Cl)c(Cl)c1)C(=O)c1cccc2cccnc12 | -1 | 9 | -2 | -3 | -7 | 70*
COc1cc(OC)c(C2C=CC(=O)CC2)c(OC)c1 (centres undefined) | nt | nt | nt | -7 | nt | nt
COc1cc(C(=O)NCCNC(=O)C2CCCNC2=O)cc(OC)c1OC (centres undefined) | 0 | 40* | 2 | -5 | 1 | 3
O=C(CN1CCCCC1)N=Nc1c(O)[nH]c2ccccc12 | -1 | 41* | -1 | 3 | -1 | 9
O=C(NC(Cc1ccccc1)C(=O)O)/C(=C\c1ccccc1)NC(=O)c1ccc(Br)o1 (centres undefined) | 0 | 0 | -2 | nt | 1 | -3
CN(C)S(=O)(=O)c1cccc(COc2ncnc3c(Cl)cc(Cl)cc23)c1 | 0 | 56* | 1 | -7 | -2 | -4
CCN1C(=O)[C@H]2[C@@H](c3ccc(-c4ccc(Cl)c(Cl)c4)cc3)N3CCCC[C@@]3(C(=O)OC)[C@H]2C1=O | -1 | 35* | -1 | -10 | -3 | -1
